Assay [1] has as its system Helicoverpa zea. Put plainly: Antiinsectan activity in Helicoverpa zea at 100 ppm. The assay is classed as functional, organism-based. In a few lines: (§1)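 Test material was mixed into the H. zea diet at the stated ppm level (100 or 1500 ppm). Activity was scored as the reduction in weight gain relative to controls.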
For assay [2], the system named is Bacillus subtilis. Put plainly: Antibacterial activity against Bacillus subtilis ATCC 6051 at 100 ug/disk by standard disk diffusion assay. It counts as functional. In a few lines: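 Standard paper-disk diffusion test with 100 μg loaded per disk against B. subtilis ATCC 6051. Read-out is the diameter of the inhibition zone in mm.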
For assay [3], the system named is Helicoverpa zea. As to the kind of experiment: Antiinsectan activity in Helicoverpa zea assessed as reduction in weight gain at 1500 ppm relative to control. The assay is classed as functional. Details: scale not given: the % may be the effect or the level left. The gist of the method: as §1

Calls of active or inactive are those of the source. No cut-off for these calls is given here.

Regarding `O=C(O)/C=C/CCCCCCC(=O)O`, in assay [1], the outcome was inactive.

Take `COC(=O)c1ccc([C@H](O)c2ccccc2)cn1`: in assay [1], the result was inactive.

On to `COC(=O)CNC(=O)c1ccc(C(=O)c2ccccc2)cn1`, for which the result in assay [1] was inactive.

Regarding `O=C(O)CNC(=O)c1ccc([C@H](O)c2ccccc2)cn1`, the result in assay [1] and in assay [2] was inactive.

Consider `COC(=O)CNC(=O)c1ccc([C@H](O)c2ccccc2)cn1`, for which, in assay [1], the result was inactive.

For the compound `O=C(O)CCCCCC/C=C/CO`, the result in assay [1] and in assay [2] was inactive.

Turning to `O=C(O)c1ccc([C@H](O)c2ccccc2)cn1` [VERTILECANIN A], the Activity in assay [3] turned out to be 49%. Besides, in assay [1], the result was inactive. In addition, the zone of inhibition at 100 µg/disc in assay [2] (read-out: IZ) came out at 8 mm.

The values are drawn from ChEMBL document CHEMBL1155706, “Vertilecanins: new phenopicolinic acid analogues from Verticillium lecanii” (2001).
